Laboratory results published in ChEMBL document CHEMBL2157885, “Synthesis of 1,5-diarylhaloimidazole analogs and their inhibitory activities against PGE₂ production from LPS-treated RAW 264.7 cells” (Bioorg Med Chem, 2012).

Assays:
[1] = Lipophilicity, log P of the compound; type: physicochemical; conditions: octanol/water
RAW264.7 [2] = test: Cytotoxicity against LPS-stimulated mouse RAW264.7 cells by MTT assay; type: cell-based
Summary of the method: (§1)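 Viability of ATCC RAW 264.7 cells, grown in DMEM with 10% FBS and 1% antibiotics at 37 °C under 5% CO₂, read by MTT assay with or without LPS at the compound concentrations used for the PGE₂ assay.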

RAW264.7 [3] = test: Cytotoxicity against mouse RAW264.7 cells by MTT assay; type: cell-based; summary of the method: as §1
[4] = target: T1, Prostaglandin G/H synthase 2 (Mus musculus, UniProt Q05769); test: Inhibition of COX-2-induced PGE2 production in LPS-stimulated mouse Raw 264.7 cells preincubated for 1 hr before LPS challenge measured after 24 hrs by ELISA
T1 sequence (Q05769 whole entry): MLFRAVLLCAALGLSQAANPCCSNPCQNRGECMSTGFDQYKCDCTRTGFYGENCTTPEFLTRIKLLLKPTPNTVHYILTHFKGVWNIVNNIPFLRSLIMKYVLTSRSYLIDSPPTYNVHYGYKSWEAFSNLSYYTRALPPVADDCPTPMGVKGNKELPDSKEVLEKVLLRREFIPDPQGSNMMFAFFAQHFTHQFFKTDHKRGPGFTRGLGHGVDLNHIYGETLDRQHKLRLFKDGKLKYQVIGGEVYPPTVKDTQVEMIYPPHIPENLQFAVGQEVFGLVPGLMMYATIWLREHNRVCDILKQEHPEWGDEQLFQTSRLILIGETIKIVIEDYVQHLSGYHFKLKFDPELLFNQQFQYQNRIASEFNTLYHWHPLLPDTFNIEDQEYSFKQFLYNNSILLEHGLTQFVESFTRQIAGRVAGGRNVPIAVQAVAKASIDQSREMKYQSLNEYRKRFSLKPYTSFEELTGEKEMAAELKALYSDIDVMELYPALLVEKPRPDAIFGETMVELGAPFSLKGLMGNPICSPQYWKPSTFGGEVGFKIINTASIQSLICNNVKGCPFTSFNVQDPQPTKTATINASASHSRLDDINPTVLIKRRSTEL
Summary of the method: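 RAW 264.7 cells (ATCC), cultured in DMEM with 10% FBS and 1% antibiotics at 37 °C under 5% CO₂, seeded at 2 × 10⁵ cells/well. 1 h compound pre-incubation preceded LPS addition and 24 h incubation. Medium PGE₂ quantified by ELISA; IC₅₀ reported from inhibition relative to basal and LPS-only controls.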

[5] = target: T2, Prostaglandin G/H synthase 2 (Mus musculus) (UniProt Q05769); test: Inhibition of COX-2-induced PGE2 production in LPS-stimulated mouse Raw 264.7 cells at 10 uM preincubated for 1 hr before LPS challenge measured after 24 hrs by ELISA
T2 sequence (whole entry): T1 sequence (Q05769 whole entry)
Summary of the method: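 ATCC RAW 264.7 cells in DMEM with 10% FBS and 1% antibiotics, 37 °C, 5% CO₂, seeded at 2 × 10⁵ cells/well. Compound pre-incubated 1 h, then LPS added, 24 h further. PGE₂ in medium measured by ELISA. % inhibition = 100 × [1 − (treated + LPS − basal)/(LPS only − basal)]. Arithmetic means, n = 3.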

[6] = Dissociation constant, pKa of the compound; type: physicochemical

logP [1] | IC50 [4] | inhibition [5] | pKa [6] | Compound | Activity (RAW264.7 [2]) | Activity (RAW264.7 [3])
3.64 | 550 nM | 98% | 1.07 | CS(=O)(=O)c1ccc(-c2c(Cl)nc(Cl)n2-c2ccc(F)cc2F)cc1 | Non-toxic | Non-toxic
– | – | 42% | – | CS(=O)(=O)c1ccc(-c2cnc(Cl)n2-c2ccc(F)cc2F)cc1 | Non-toxic | Non-toxic
4.64 | – | 15% | – | CS(=O)(=O)c1ccc(-c2c(Br)nc(Br)n2-c2ccc(F)cc2F)cc1 | Non-toxic | Non-toxic
3.88 | – | 90% | – | CS(=O)(=O)c1ccc(-c2cnc(I)n2-c2ccc(F)c(F)c2)cc1 | Non-toxic | Non-toxic
– | 6520 nM | 84% | – | CS(=O)(=O)c1ccc(-c2cncn2-c2ccc(F)cc2F)cc1 | Non-toxic | Non-toxic

Continued, compound first:

Compound | logP [1] | IC50 [4] | inhibition [5] | pKa [6] | Activity (RAW264.7 [2]) | Activity (RAW264.7 [3])
CS(=O)(=O)c1ccc(-c2cnc(Br)n2-c2ccc(F)c(F)c2)cc1 | 3.7 | 580 nM | 99% | 4.05 | Non-toxic | Non-toxic
CS(=O)(=O)c1ccc(-c2c(Cl)ncn2-c2ccc(F)c(F)c2)cc1 | – | – | 56% | – | Non-toxic | Non-toxic
CS(=O)(=O)c1ccc(-c2cncn2-c2ccc(F)c(F)c2)cc1 | – | – | – | – | Non-toxic | Non-toxic
CS(=O)(=O)c1ccc(-c2c(Cl)nc(Cl)n2-c2ccc(F)c(F)c2)cc1 | 4.44 | – | 81% | – | Non-toxic | Non-toxic
CS(=O)(=O)c1ccc(-c2c(Br)ncn2-c2ccc(F)c(F)c2)cc1 | 3.72 | – | 7% | – | Non-toxic | Non-toxic
